Reference: article PMC7028313 (ACS chemical neuroscience, 2019)

What was measured:
[1] = test system: NF-κB (p50, p52, p65, RelB, c-Rel) in SH-SY5Y cells; assay: Nuclear NF-κB DNA-binding ELISA; assay type: cell-based, human
[2] = test system: mitochondrial membrane potential (Δψm) in SH-SY5Y cells; assay: JC-10 mitochondrial membrane potential assay; assay type: cell-based, human
[3] = test system: p38α/β; settings: read-out: IC50 p38α/β; cited from earlier work
[4] = test system: Aβ42 neurotoxicity in SH-SY5Y cells; assay: Anti-Aβ42 neurotoxicity assay; assay type: cell-based, human; settings: 0.1 μM pretreatment 1 h then 10 μM Aβ42 72 h
[5] = biological target: GSK-3β (Homo sapiens, UniProt P49841); assay: ADP-Glo kinase luminescent assay; assay type: biochemical; settings: 1 μM TPPU, in comparison with p38β
GSK-3β, sequence (P49841 whole entry): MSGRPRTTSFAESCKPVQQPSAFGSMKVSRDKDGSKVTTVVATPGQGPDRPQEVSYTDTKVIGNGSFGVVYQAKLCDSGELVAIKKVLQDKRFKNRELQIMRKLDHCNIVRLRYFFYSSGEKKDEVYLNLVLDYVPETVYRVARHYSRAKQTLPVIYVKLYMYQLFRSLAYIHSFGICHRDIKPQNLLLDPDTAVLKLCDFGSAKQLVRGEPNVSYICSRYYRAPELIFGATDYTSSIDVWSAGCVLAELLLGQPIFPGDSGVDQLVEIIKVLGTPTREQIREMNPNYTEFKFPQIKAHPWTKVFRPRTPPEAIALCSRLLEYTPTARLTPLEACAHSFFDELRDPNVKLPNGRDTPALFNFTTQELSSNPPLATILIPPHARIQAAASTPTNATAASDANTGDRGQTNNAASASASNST

[6] = test system: SH-SY5Y cells; assay: Neuronal morphology analysis under Aβ42; assay type: cell-based, human; settings: 100 nM pretreatment then 10 μM Aβ42, 72 h
[7] = test system: p38α; assay: ADP-Glo kinase luminescent assay; assay type: biochemical, human; settings: 1 μM TPPU
Method in brief: (§1)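 Test compound at 1 μM, or 0.2% PEG 400 vehicle. Incubated 1 h at room temperature, then ADP-Glo luminescence read. Staurosporine 1 μM served as reference. Activity expressed relative to vehicle. Duplicates, six independent experiments.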

[8] = biological target: p38β kinase (Homo sapiens, UniProt Q15759); assay: ADP-Glo kinase luminescent assay; assay type: biochemical; settings: 1 μM TPPU, relative to vehicle control
p38β kinase, sequence (Q15759 whole entry): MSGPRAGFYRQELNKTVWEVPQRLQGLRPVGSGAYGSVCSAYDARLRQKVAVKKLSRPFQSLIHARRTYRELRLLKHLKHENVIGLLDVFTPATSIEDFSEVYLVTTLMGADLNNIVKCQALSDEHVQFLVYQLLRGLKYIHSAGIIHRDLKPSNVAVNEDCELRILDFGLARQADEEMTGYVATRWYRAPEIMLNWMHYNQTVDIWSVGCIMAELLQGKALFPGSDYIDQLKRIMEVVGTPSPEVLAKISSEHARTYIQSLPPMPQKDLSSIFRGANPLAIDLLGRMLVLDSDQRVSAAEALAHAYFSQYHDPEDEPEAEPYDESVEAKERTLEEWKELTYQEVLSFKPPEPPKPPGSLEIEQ

[9] = test system: Tau pS396 in SH-SY5Y cells; assay: Anti-tau hyperphosphorylation ELISA; assay type: cell-based, human
[10] = test system: AMPKA2; assay: ADP-Glo kinase luminescent assay; assay type: biochemical, human; settings: 1 μM TPPU, in comparison with p38β
Method in brief: as §1

[11] = test system: SH-SY5Y cells; assay: Cell viability / cytotoxicity MTS assay; assay type: cell-based, human; settings: TPPU alone, 72 h
[12] = test system: CK1α1; assay: ADP-Glo kinase luminescent assay; assay type: biochemical, human; settings: 1 μM TPPU, in comparison with p38β
Method in brief: as §1

[13] = test system: p38δ; assay: ADP-Glo kinase luminescent assay; assay type: biochemical, human; settings: 1 μM TPPU
Method in brief: as §1

[14] = test system: sEH in SH-SY5Y cells; assay: Cellular sEH activity in SH-SY5Y cells, [3H]-t-DPPO substrate; assay type: cell-based, human; settings: 10, 100 and 1000 nM for 24 h
[15] = biological target: T1, p38γ kinase (Homo sapiens, UniProt P53778); assay: ADP-Glo kinase luminescent assay; assay type: biochemical; settings: 1 μM TPPU, relative to vehicle control
T1 sequence (P53778 1-367): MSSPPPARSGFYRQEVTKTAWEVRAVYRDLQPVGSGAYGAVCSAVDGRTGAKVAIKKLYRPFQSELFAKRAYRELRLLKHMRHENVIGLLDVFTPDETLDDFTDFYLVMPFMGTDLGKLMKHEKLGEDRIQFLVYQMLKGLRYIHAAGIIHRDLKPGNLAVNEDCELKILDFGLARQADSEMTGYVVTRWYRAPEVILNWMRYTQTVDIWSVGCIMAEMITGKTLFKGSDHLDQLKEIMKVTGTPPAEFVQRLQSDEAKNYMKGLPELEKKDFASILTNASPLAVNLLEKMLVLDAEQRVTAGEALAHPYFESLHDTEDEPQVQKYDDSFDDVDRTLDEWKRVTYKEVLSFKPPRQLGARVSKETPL

[16] = test system: sEH; settings: read-out: IC50 sEH; cited from earlier work

C[C@@H]1C[C@H]2[C@@H]3CCC4=CC(=O)C=C[C@]4(C)[C@@]3(F)[C@@H](O)C[C@]2(C)[C@@]1(O)C(=O)CO [DEX, dexamethasone, reference compound]
levels of NF-κB subunits in neuronal nuclei ([1]; 0.1 μM DEX pretreatment 1 h then 5 μM Aβ42 8 h): significantly reduced levels of all five NF-κB subunits

N#CC(C#N)=NNc1ccc(OC(F)(F)F)cc1 [FCCP, carbonyl cyanide-4-(trifluoromethoxy)phenylhydrazone]
Δψm depolarization (reference ionophore) ([2]; FCCP 50 μM): depolarized Δψm

CCC(=O)N1CCC(NC(=O)Nc2ccc(OC(F)(F)F)cc2)CC1 [TPPU]
neuroprotection (cell viability) [4]: effective neuroprotection
inhibition of kinase activity [5]: weakly inhibited
neuronal morphology / Aβ42 toxicity [6]: effectively relieved Aβ42 toxicity
inhibitory effect on kinase activity [7]: not significant
remaining kinase activity [8]: 36%
Aβ42-induced tau phosphorylation level at pS396 ([9]; 0.01, 0.1 and 1 μM pretreatment 1 h then 10 μM Aβ42 72 h, p < 0.0001): significantly mitigated
alleviation of tau hyperphosphorylation compared with SB202190 ([9]; TPPU 0.01 μM versus SB202190 0.05 μM): stronger alleviative effect
inhibition of kinase activity [10]: weakly inhibited
tolerable and nontoxic dose [11]: ≤ 1000 nM
nuclear translocation of NF-κB subunits ([1]; 0.05 and 0.1 μM pretreatment 1 h then 5 μM Aβ42 8 h, p < 0.0001): inhibited nuclear translocation of all five subunits
inhibition of kinase activity [12]: weakly inhibited
inhibitory effect on kinase activity [13]: not significant
cellular sEH activities [14]: significantly decreased cellular sEH activities in a dose-dependent manner
remaining kinase activity [15]: 49%

epoxyeicosatrienoic acids [EETs, reference compound]
neuroprotection (cell viability) [4]: effective neuroprotection
loss of Δψm induced by Aβ42 ([2]; 0.1 μM pretreatment, 10 μM Aβ42 72 h): attenuated the loss of Δψm
